{"data": "Assay results gathered from unrelated publications", "note": "Each line is one published result; the experiments were not run side by side. pIC50: −log10 of the molar value."}
{"SMILES": "Cc1ncc2n1-c1ccc(Cl)cc1C(c1ccccc1F)=NC2", "assay": "metabolic stability", "system": "human, liver microsomes", "conditions": "1 µM, 30 min", "endpoint": "compound remaining", "value": "< 7%"}
{"SMILES": "C#Cc1ccc2c(c1)C(c1ccccc1F)=N[C@@H](C)c1c(C(=O)OCC(F)(F)F)ncn1-2", "assay": "metabolic stability", "system": "human, liver microsomes", "conditions": "10 min", "endpoint": "compound remaining", "value": "< 5%"}
{"SMILES": "COc1cc([C@@H]2c3cc4c(cc3[C@H](O)[C@H]3COC(=O)[C@H]23)OCO4)cc(OC)c1OC", "tested on": "L6", "assay": "cell growth or viability, resazurin", "conditions": "70 h", "endpoint": "pIC50", "value": 7.30}
{"SMILES": "Cc1nccn1CCCCOc1cc2oc(=O)ccc2cc1O", "tested on": "HepG2.2.15", "assay": "cell growth or viability, MTT", "conditions": "9 days", "endpoint": "CC50", "value": "> 648 µM"}
{"SMILES": "COc1cc([C@@H]2c3cc4c(cc3[C@H](O)[C@H]3COC(=O)[C@H]23)OCO4)cc(OC)c1OC", "tested on": "L6", "assay": "cell growth or viability, resazurin", "conditions": "72 h", "endpoint": "pIC50", "value": 6.77}
{"SMILES": "N=c1c2c(-c3ccccc3)c(-c3ccccc3)n(Cc3ccccc3)c2ncn1[C@H]1CC[C@H](O)CC1", "assay": "metabolic stability", "system": "human, hepatocytes", "conditions": "1 µM, 4 h", "endpoint": "compound remaining", "value": "86%"}
{"SMILES": "O=c1ccc2cc(O)c(OCCCCCn3ccnc3)cc2o1", "tested on": "HepG2.2.15", "assay": "cell growth or viability, MTT", "conditions": "9 days", "endpoint": "CC50", "value": "140 µM"}
{"SMILES": "CCOC(=O)c1ncn2c1[C@H](C)N=C(c1ccccc1F)c1cc(C3CC3)ccc1-2", "assay": "metabolic stability", "system": "human, liver microsomes", "conditions": "20 min", "endpoint": "compound remaining", "value": "< 5%"}
{"SMILES": "Cc1ncc2n1-c1ccc(Cl)cc1C(c1ccccc1F)=NC2", "assay": "metabolic stability", "system": "human, hepatocytes", "conditions": "1 µM, 4 h", "endpoint": "compound remaining", "value": "26%"}
{"SMILES": "Cc1nc(C(=O)N2CCC[C@H]2C(=O)N[C@@H](CCC2CCCCC2)C(=O)N[C@@H](CC(C)C)C(=O)NC(C)(C)C(=O)N[C@@H](CC(C)C)C(=O)N(C)[C@@H](CC(C)C)C(=O)NC(C)(C)C(=O)NC(C)(C)C(=O)NCCC(=O)NC2(CN(C)C)CCC2)co1", "tested on": "L6", "assay": "cell growth or viability, resazurin", "conditions": "68 h", "endpoint": "pIC50", "value": "< 5.07"}
